Experimental data published in paper PMC6153967 (CNS Drugs, 2018).
Several values for one entry are separate records, joined by “and”; a condition that tells them apart may be missing. Identical values can stand only once. Like-named read-outs stand apart in the source and are kept apart here. One block for each compound: values may come before it.

Experiments:
[1] = format: in vivo, human; conditions: drug-naïve
Outline: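 CSF came from 64 untreated patients with cognitive deficits (MMSE 15–30). Sampling: lumbar puncture at L3–L5, supine, atraumatic needle, 8–11 a.m. Spun 5 min at 2000 rpm at room temperature, aliquoted into polypropylene, stored at –80 °C. Samples were derivatized with EDC/TFEA for 30 min at room temperature and centrifuged. The supernatant went to LC–MS/MS. Identity was set by retention time and two transition ions against reference standard. LOQ 0.1 ng/ml; range 0.1–1000 ng/ml.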

[2] = format: in vivo, human; conditions: tramiprosate 150 mg BID, week 78
Outline: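 Retrospective lumbar CSF from six patients with AD in the phase III trial, sampled at week 78 of dosing. The metabolite was quantified by a validated LC–MS/MS method in a separate bioanalytical laboratory.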

[3] = molecular target: Recombinant human Aβ42 peptide (Homo sapiens, UniProt P05067); test: IMS–MS anti-Aβ42 oligomer activity; format: biochemical; conditions: for Inhibition of Aβ42 oligomer formation (in words): 1000:1, 24 h in vitro
Outline: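 Recombinant human Aβ42 was reconstituted in LC–MS-grade water as a 5 mg/ml stock and diluted to 22 pmol/µl final. Test compound in water was diluted to […] and 22,000 pmol/µl solutions for 100- and 1000-fold molar excess. Mixtures were incubated at room temperature for 0, 4 and 24 h. Samples were analysed by direct infusion on a traveling-wave IMS Q-TOF: positive sensitivity mode, m/z 500–4000, with drift times used to resolve monomer and oligomers.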

[4] = Oral and intravenous pharmacokinetics in Sprague Dawley rats; format: in vivo; conditions: male, rat, plasma, 10 mg/kg; for Vd: intravenous 10 mg/kg
Outline: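 Fasted male Sprague Dawley rats, n = 3 per group, received test compound in saline orally by gavage (30 mg/kg) or as an IV bolus (10 mg/kg). Serial blood was drawn at 0.25, 0.5, 1, 2, 4, 8 and 24 h into K2EDTA and centrifuged to plasma. Plasma was stored at –80 °C and assayed by LC–MS/MS. Parameters were calculated from mean concentration–time curves.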

[5] = Brain penetration after single oral dose in Sprague Dawley rats; format: in vivo, male Sprague Dawley rats; conditions: oral 30 mg/kg
Outline: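 Fasted male Sprague Dawley rats received test compound in saline by oral gavage at 30 mg/kg. Terminal plasma, CSF and brain were taken at 1, 2, 6 and 24 h, three rats per time point. Brains were perfused to remove blood before processing. All matrices were assayed by LC–MS/MS. AUC ratios were derived from mean concentration–time curves.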

[6] = ref Alzheon, data on file, cited from earlier work
[7] = cited from earlier work
[8] = tramiprosate phase III NA trial; cited from earlier work
[9] = both phase III trials, subjects receiving active drug; cited from earlier work

Recombinant human Aβ42 peptide, sequence (P05067 672-713): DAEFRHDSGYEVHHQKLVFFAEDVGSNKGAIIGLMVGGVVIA

Concentration of 3-SPA in CSF, median ([1]; all patients): 1.7 ng/ml and 10.8 nM | Concentration of 3-SPA in CSF, median ([1]; female): 1.6 ng/ml and 10.4 nM | Concentration of 3-SPA in CSF, minimum–maximum ([1]; female): 0.6–4.3 ng/ml and 4.2–27.7 nM | Concentration of 3-SPA in CSF, mean ± SD ([1]; female (N 37)): 1.7 ± 0.7 ng/ml and 11.2 ± 4.4 nM | Concentration of 3-SPA in CSF, median ([1]; male): 1.7 ng/ml and 11.1 nM | Concentration of 3-SPA in CSF, minimum–maximum ([1]; male): 0.8–3.8 ng/ml and 5.5–24.7 nM | Concentration of 3-SPA in CSF, mean ± SD ([1]; male (N 27)): 1.9 ± 0.6 ng/ml and 12.5 ± 4.1 nM | concentration at 78 week ([2]; human, CSF, oral, 150 mg BID, Minimum–maximum 3-SPA concentration in CSF): 112 to 232 nM | Median 3-SPA concentration in CSF [2]: 19.8 ng/ml and 128.6 nM | Aβ42 oligomer species not inhibited ([3]; 1000:1, after 4 h incubation): dimers, trimers, and pentamers | Aβ42 oligomer species not inhibited ([3]; 1000:1, after 24 h incubation): pentamers | clearance [4]: 45 mL/min/kg | Vd ([4]; Vss): 12.9 L/kg | Vd ([4]; Vz): 43.6 L/kg | Brain/plasma AUC ratio (brain penetration) [5]: 25.3%
SMILES: O=C(O)CCS(=O)(=O)O [3-SPA, 3-sulfopropanoic acid]
Inhibition of Aβ42 oligomer formation (in words) [3]: Near complete prevention of formation of Aβ42 oligomers except for pentamers | Sustained 3-SPA levels (plasma AUC) ([6]; at 2000 mg/kg ALZ-801 NOAEL, 28-day rat study): 180 millimolar (AUC in h × nM)

SMILES: CC(C)[C@H](N)C(=O)NCCCS(=O)(=O)O [ALZ-801]
Improvement in brain penetration ([7]; PK/PD projections using 14C tramiprosate): ~ 30% | NOAEL ([6]; 1-month (28-day) rat study): 2000 mg/kg | NOAEL ([6]; 6-month rat study): 1500 mg/kg

Inhibition of Aβ42 oligomer formation (in words) [3]: complete inhibition
SMILES: NCCCS(=O)(=O)O [Tramiprosate, reference compound]
Steady-state brain penetration [7]: approximately 40% | Estimated mean concentration in the brain [8]: ~ 130 nM | Cases of ARIA-E in brain MRI safety analyses [9]: no cases
